The values below come from ChEMBL document CHEMBL3244100, “Effect of sparsomycin analogues on the puromycin-peptidyl transferase reaction on ribosomes” (J Med Chem, 1978).

Test [1] has as its target Bacterial 70S ribosome. The test is described as follows: Competitive inhibition of peptidyl transferase activity of Escherichia coli ribosome using Ac[14C]-L-Phe-tRNA/puromycin as donor/acceptor substrate assessed as acetyl[14C]phenylalanylpuromycin formation by double reciprocal plot analysis. An outline of the steps:
(§1)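 E. coli washed ribosomes (2.78 A260 units) charged with 20.8 pmol Ac[14C]Phe-tRNA in 100 mM Tris-Cl pH 7.5, 100 mM NH4Cl, 15 mM Mg(OAc)2, 0.65 mM DTT, 1.2 mM GTP, FWR, poly(U), 8 min at 28 °C. Mixture then added to puromycin with or without inhibitor, 28 °C. Product measured radiometrically. Ki from double reciprocal plots; highest concentration tested 2 × 10^-4 M.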

The target of test [2] is T1, Bacterial 70S ribosome (Bacteria) (UniProt P0A7V0+P60723+P0AG67+P0A7R5+P0A7R9+P0A7S3+P0A7S9+P0AG59+P0ADZ4+P0A7T3+P0AG63+P0A7T7+P0A7U3+P0A7U7+P68679+P0A7V3+P0A7V8+P0A7W1+P02358+P02359+P0A7W7+P0A7X3+P0A7J3+P0A7J7+P0AA10+P0ADY3+P02413+P0ADY7+P0AG44+P0C018+P0A7K6+P0A7L0+P0A7L3+P0AG48+P61175+P0ADZ0+P60624+P68919+P0A7L8+P0A7M2+P0A7M6+P60422+P0AG51+P0A7N1+P0A7M9+P0A7N4+P0A7N9+P0A7P5+P0A7Q1+Q2EEQ2+P0A7Q6+P60438+P62399+P0AG55+P0A7K2). Briefly: Competitive inhibition of peptidyl transferase activity of Escherichia coli ribosome using Ac[14C]-L-Phe-tRNA/puromycin as donor/acceptor substrate assessed as acetyl[14C]phenylalanylpuromycin formation at 2 x 10^-4 M by double reciprocal plot analysis. Summed up: as §1

In test [3] the target is T1, Bacterial 70S ribosome (Bacteria). Briefly: Competitive inhibition of peptidyl transferase activity of Escherichia coli ribosome using Ac[14C]-L-Phe-tRNA/puromycin as donor/acceptor substrate assessed as acetyl[14C]phenylalanylpuromycin formation incubated with donor substrate/enzyme prior to puromycin addition. Summed up: (§2)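 Ribosomes charged with Ac[14C]-L-Phe-tRNA as in the binding step (poly(U), GTP, FWR, Mg2+, 8 min, 28 °C). The charged mixture was preincubated with 10^-6 M inhibitor for 15 min at 28 °C before adding 10^-4 M puromycin. Ac[14C]Phe-puromycin formation was followed over time at 28 °C.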

Test [4] deals with Bacterial 70S ribosome. Briefly: Competitive inhibition of peptidyl transferase activity of Escherichia coli ribosome using Ac[14C]-L-Phe-tRNA/puromycin as donor/acceptor substrate assessed as acetyl[14C]phenylalanylpuromycin formation by Dixon plot analysis.
Test [5] has as its target T1, Bacterial 70S ribosome (Bacteria). The test is described as follows: Competitive inhibition of peptidyl transferase activity of Escherichia coli ribosome using Ac[14C]-L-Phe-tRNA/puromycin as donor/acceptor substrate assessed as acetyl[14C]phenylalanylpuromycin formation at 10^-6 M preincubated for 15 mins prior to puromycin addition. An outline of the steps: as §2

Molecules are shown by their SMILES. pKi: −log10 of the molar value. Calls of active or inactive are those of the source. No cut-off for these calls is given here.

Take `CCCSC[C@H](CO)NC(=O)/C=C/c1c(C)[nH]c(=O)[nH]c1=O`: the pKi – broadly, −log10 of the Ki, conventionally taken in molar units – on Bacterial 70S ribosome [1] was 5.96. In the case of `CCCSC[C@@H](CO)NC(=O)/C=C/c1c(C)[nH]c(=O)[nH]c1=O`, the inhibition result in test [2] is “inactive”. Regarding `CSCSCC(CO)NC(=O)/C=C/c1c(C)nc(O)nc1O` (racemic), in test [3], the inhibition entry is “Active”. Also, the pKi at Bacterial 70S ribosome [1] is 5.96. `CCCSCC(CO)NC(=O)/C=C/c1c(C)[nH]c(=O)[nH]c1=O` (racemic): the pKi on Bacterial 70S ribosome [4] and on Bacterial 70S ribosome [1] was 5.70 in each case. `Cc1[nH]c(=O)[nH]c(=O)c1/C=C/C(=O)NC(CO)CSCc1ccccc1` (racemic): the pKi at Bacterial 70S ribosome [1] was 5.92. For `CCCCCC(CO)NC(=O)/C=C/c1c(C)[nH]c(=O)[nH]c1=O` (racemic), the pKi at Bacterial 70S ribosome [1] is 5.64. As to `Cc1[nH]c(=O)[nH]c(=O)c1/C=C/C(=O)NC(C)CO` (racemic), the inhibition entry in test [2] is “inactive”. In the case of `CSC[S@@+]([O-])CC(CO)NC(=O)/C=C/c1c(C)[nH]c(=O)[nH]c1=O` (stereo partly specified) [SPARSOMYCIN], the inhibition result in test [5] was “Active”. The pKi at Bacterial 70S ribosome [1] is 6.30.
